Results reported in ChEMBL document CHEMBL1123261, “Comparative antiaggregatory activity in human platelets of a benzopyranone aci-reductone, clofibric acid, and a 2,3-dihydrobenzofuran analogue” (J Med Chem, 1986).
pIC50: −log10 of the molar value.

What was measured:
Assay type in all cases: functional, organism-based
[1] = species: Homo sapiens; test: Compound was tested for the inhibitory activity against serotonin secretion by U-46,619 (0.3 uM) + Aspirin (ASA, 1 mM).
Procedure, shortened: (§1)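 Human platelet-rich plasma (3 × 10^8/mL) prelabeled with [14C]serotonin. Inhibitor added 1 min before the inducer: ADP 1–5 μM, AA 0.2–1 mM, or U46619 0.3 μM with aspirin 1 mM. Dense-granule secretion measured as release of radioactivity. Mean IC50 ± SEM, three to nine donors.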

[2] = species: Homo sapiens; test: Compound was tested for the inhibitory activity against serotonin secretion by adenosine -Diphosphate (ADP (1-5 uM)); procedure, shortened: as §1
[3] = species: Homo sapiens; test: Compound was tested for the inhibitory activity against serotonin secretion by arachidonic acid (AA (0.1-1 mM)).; conditions: in the assay text read “AA (0.2-1 mM)” for “AA (0.1-1 mM)”; procedure, shortened: as §1
[4] = species: Homo sapiens; test: Compound was tested for the inhibitory activity against human platelet aggregation by adenosine -Diphosphate (ADP (1-5 uM))
Procedure, shortened: (§2)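 Human platelet-rich plasma, count adjusted to 3 × 10^8/mL. Turbidometric (Born) aggregometry. Inhibitor added 1 min before inducer, which was used at the minimum level giving maximal aggregation. IC50 taken from change in light-transmittance amplitude after 6 min for ADP (secondary aggregation only) and 4 min for AA and U46619. U46619 samples contained aspirin 1 mM. Mean ± SEM, three to nine donors.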

[5] = species: Homo sapiens; test: Compound was tested for the inhibitory activity against human platelet aggregation by U46,619 (0.3 uM) + Aspirin (ASA, 1 mM).; procedure, shortened: as §2
[6] = species: Homo sapiens; test: Compound was tested for the inhibitory activity against human platelet aggregation by arachidonic acid (AA (0.1-1 mM)).; conditions: in the assay text read “AA (0.2-1 mM)” for “AA (0.1-1 mM)”; procedure, shortened: as §2
[7] = species: Homo sapiens; test: Compound was tested for the inhibitory activity against serotonin secretion by adenosine -Diphosphate (ADP (1-5 uM)).; procedure, shortened: as §1

Structure (SMILES) | pIC50 [1] | pIC50 [2] | pIC50 [3] | pIC50 [4] | pIC50 [5] | pIC50 [6] | pIC50 [7]
O=c1c(O)c(O)oc2ccc(Cl)cc12 | 2.62 | 3.33 | 3.09 | 3.44 | 2.82 | 3.13 | 
O=C(O)C1Cc2cc(Cl)ccc2O1 (stereo not given) | 2.84 |  | 3.00 | 3.27 | 2.83 | 3.07 | 3.38
CC(C)(Oc1ccc(Cl)cc1)C(=O)O [CLOFIBRIC ACID] |  |  | < 2.46 |  | < 2.40 | < 2.51 | 
